Experimental data published in ChEMBL document CHEMBL1821623, “Anti-influenza virus polyketides from the acid-tolerant fungus Penicillium purpurogenum JS03-21” (J Nat Prod, 2011).

System: Influenza A virus
Assay: Antiviral activity against Influenza A virus H1N1 infected in MDCK cells assessed as compound concentration required for inhibiting influenza virus yield at 48 h post-infection by crystal violet staining based CPE inhibition assay
Assay type: functional, organism-based
Method in brief: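 CPE-inhibition assay against influenza A (H1N1). Ribavirin was the positive control. Activity was reported as an IC50 in μM.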

Compound | IC50
NC(=O)c1ncn([C@@H]2O[C@H](CO)[C@@H](O)[C@H]2O)n1 [RIBAVIRIN] | 101 µM
C/C=C/C1=CC2=CC(=O)[C@@](C)(OC(=O)c3c(C)cc(O)cc3O)C(=O)[C@@]2(O)[C@@H](O)O1 [PURPURQUINONE A] | > 200 µM
O=Cc1cc(C(=O)O)cc(O)c1C(=O)c1c(O)cccc1O | 58.6 µM
CC1=C(O)C(=O)c2cc(O)c(O)cc2C1=O | > 200 µM
C/C=C/C1=CC2=CC(=O)[C@@](C)(OC(=O)c3c(C)cc(O)cc3O)C(=O)C2=CO1 | > 200 µM
C/C=C/C1=CC2=CC(=O)[C@@](C)(OC(=O)c3c(C)cc(O)cc3O)C(=O)[C@@]2(O)CO1 | 64 µM
CC/C=C1\OC(=O)c2c1cc(O)c(O)c2C [PURPURESTER B] | > 200 µM
C/C=C/C1=CC2=CC(=O)[C@@](C)(OC(=O)c3c(O)cc(O)c(O)c3C)C(=O)[C@@]2(O)[C@@H](O)O1 [PURPURQUINONE B] | 61.3 µM
CCC[C@]1(OC)OC(=O)c2c1cc(O)c(O)c2C [PURPURESTER A] | 85.3 µM

System: OVCAR-3
Assay: Cytotoxicity against human OVCAR3 cells
Assay type: functional

Compound | GI50
CCCCC[C@@H]1Cc2cc(O)c(C(=O)O)c3c2[C@H](C[C@]2(OC[C@H](CC(=O)C(C)(CC)C(=O)OC)[C@H]2C)O3)O1 (stereo not given in full) [BERKELIC ACID] | 0.091 µM
